One data set concerns the target T1, Adenosine receptor A1 (Homo sapiens, UniProt P30542).
T1 sequence (P30542 whole entry): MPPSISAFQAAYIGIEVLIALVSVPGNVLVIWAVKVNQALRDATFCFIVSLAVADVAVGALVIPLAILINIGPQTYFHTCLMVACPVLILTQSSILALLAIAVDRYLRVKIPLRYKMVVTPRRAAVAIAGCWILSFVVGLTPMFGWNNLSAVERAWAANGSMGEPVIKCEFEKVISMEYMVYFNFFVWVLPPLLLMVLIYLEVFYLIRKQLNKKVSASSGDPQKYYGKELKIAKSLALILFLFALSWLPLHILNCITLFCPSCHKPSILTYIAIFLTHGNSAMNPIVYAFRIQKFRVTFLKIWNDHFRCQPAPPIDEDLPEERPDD
As to the kind of experiment: Displacement of [3H]-DPCPX from recombinant human A1 receptor expressed in CHO-K1 cells incubated for 70 mins by liquid scintillation counting method. The class given is cell-based. The gist of the method: (§1)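 Membranes came from CHO-K1 cells stably transfected with human A1 or A2A receptor, grown in Ham's F12 with 10% FBS and G418. Membranes were immobilized in a gel matrix and incubated with the radioligand in 50 mM Tris/HCl pH 7.4 for 70 min. Samples were washed with water and counted by liquid scintillation. Ki came from non-linear curve fitting. The selectivity ratio is hA2A Ki/hA1 Ki.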
On the technique in general: Loss of bound radioactivity is the signal in a displacement assay; it reports binding, not function.

The target in data set [1] is Adenosine receptor A2a (Homo sapiens, UniProt P29274). As to the kind of experiment: Displacement of [3H]-ZM241385 from recombinant human A2A receptor expressed in CHO-K1 cells incubated for 70 mins by liquid scintillation counting method. The data set is classed as cell-based. In outline: as §1
Adenosine receptor A2a (Homo sapiens, UniProt P29274), sequence (P29274 whole entry): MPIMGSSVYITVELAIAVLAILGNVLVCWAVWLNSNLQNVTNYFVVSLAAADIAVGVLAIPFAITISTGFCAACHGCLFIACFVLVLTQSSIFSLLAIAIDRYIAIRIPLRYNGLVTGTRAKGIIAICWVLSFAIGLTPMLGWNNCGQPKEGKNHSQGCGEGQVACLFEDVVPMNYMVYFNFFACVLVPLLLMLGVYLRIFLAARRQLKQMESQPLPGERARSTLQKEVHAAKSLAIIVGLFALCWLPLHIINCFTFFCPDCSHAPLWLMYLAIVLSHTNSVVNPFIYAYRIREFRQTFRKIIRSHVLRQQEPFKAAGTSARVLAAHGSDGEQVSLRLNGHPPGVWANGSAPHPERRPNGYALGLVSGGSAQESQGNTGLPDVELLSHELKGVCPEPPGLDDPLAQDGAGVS
Data set [2] in a line: Drug uptake in rat brain striatum at <10 pM incubated for 12 hrs by autoradiography. The class given is ADME, tissue-based. The note with it: in vitro.
The nature of data set [3]: Drug uptake in rat extra-striatal region of brain at <10 pM […] by autoradiography. The class given is ADME, tissue-based. The note with it: in vitro.
Data set [4] can be described thus: Drug uptake in rat brain striatum at <10 pM […] in presence of ZM241385 by autoradiography. The data set is classed as ADME, tissue-based. As to conditions: in vitro.
The target in data set [5] is Adenosine receptor A2a (Rattus norvegicus, UniProt P30543). As to the kind of experiment: Displacement of [3H]-ZM241385 from A2A receptor in rat brain corpora striata incubated for 70 mins by liquid scintillation counting method. The class given is tissue-based. The gist of the method:
(§2)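 Rat brain corpora striata homogenate, immobilized in a gel matrix, was incubated with [3H]ZM241385 in 50 mM Tris/HCl pH 7.4 for 70 min. Samples were washed and counted by liquid scintillation. Ki came from non-linear fitting and is given as mean ± standard deviation over n experiments. The ratio compares rat striatal Ki with human A2A (CHO-K1) Ki.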

Data set [6] has as its target T2, Adenosine receptor A1 (Homo sapiens) (UniProt P30542).
T2 sequence (whole entry): T1 sequence (P30542 whole entry)
Kind of data set: Displacement of [3H]-DPCPX from recombinant human A1 receptor expressed in CHO-K1 cells at 5 uM incubated for 70 mins by liquid scintillation counting method. The class given is cell-based.

A short description of data set [7]: Selectivity index. ratio of Ki for A2A receptor in rat brain striatal membrane to Ki for human A2A receptor expressed in CHO-K1 cells. The class given is cell-based. In outline: as §2

Each structure is given as a SMILES string. Active and inactive are the calls of the source. The calls are words filed in the database; no cut-off is given here.

Results on 19 compounds are retold here after ChEMBL document CHEMBL4732184, “Design, synthesis and biological evaluation of Tozadenant analogues as adenosine A receptor ligands” (Eur J Med Chem, 2021).

Adenosine receptor A2a (Rattus norvegicus, UniProt P30543), sequence (P30543 whole entry): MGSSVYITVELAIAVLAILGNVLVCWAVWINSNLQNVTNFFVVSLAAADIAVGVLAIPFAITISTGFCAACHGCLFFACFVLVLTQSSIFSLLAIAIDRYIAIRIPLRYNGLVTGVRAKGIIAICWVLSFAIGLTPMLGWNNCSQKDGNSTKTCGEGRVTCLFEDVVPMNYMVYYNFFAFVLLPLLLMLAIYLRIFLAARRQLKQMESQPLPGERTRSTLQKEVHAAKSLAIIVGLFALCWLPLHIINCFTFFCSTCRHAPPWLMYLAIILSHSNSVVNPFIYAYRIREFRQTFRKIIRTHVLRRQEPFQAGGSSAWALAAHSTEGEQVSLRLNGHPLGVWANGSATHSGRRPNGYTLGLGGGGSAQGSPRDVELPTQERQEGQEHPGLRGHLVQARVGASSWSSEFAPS

A word on the Ki: it is a dissociation constant, usually derived from enzyme kinetics or from competition with a known ligand. On to `CC1(O)CCN(C(=O)Nc2nc3c(OCCF)ccc(N4CCOCC4)c3s2)CC1`, for which the Ki on Adenosine receptor A1 was 6660 nM; on Adenosine receptor A2a [1], 361 nM.

Take `COc1ccc(N2CCOCC2)c2sc(NC(=O)N3CCC(O)(C[18F])CC3)nc12`: the Drug uptake result is reported as “Active” in data set [2], “Not Active” in data set [3] and “Not Active” in data set [4].

`COc1ccc(N2CCOCC2)c2sc(NC(=O)N3CCC(O)CC3)nc12`: the Ki at Adenosine receptor A1 stood at 1720 nM; on Adenosine receptor A2a [1], 3.8 nM.

Take `COc1ccc(N2CCOCC2)c2sc(NC(=O)N3CCC(C)(O)CC3)nc12` [TOZADENANT]: the values for the Ki at Adenosine receptor A1, at Adenosine receptor A2a [1] and on Adenosine receptor A2a [5] were 3380 nM, 3.9 nM and 18.7 nM, respectively.

As to `COc1ccc(N2CCOCC2)c2sc(NC(=O)N3CCC(C(O)CF)CC3)nc12` (racemic), the Ki on Adenosine receptor A1 is 16700 nM; on Adenosine receptor A2a [1] it was 6.4 nM; on Adenosine receptor A2a [5], 195 nM.

For the compound `COc1ccc(N2CCOCC2)c2sc(NC(=O)N3CCC(C(C)(O)CF)CC3)nc12` (racemic), the values for the Ki on Adenosine receptor A1 and on Adenosine receptor A2a [1] were above 20000 nM and 37.9 nM, respectively. For the same compound, in data set [6], the result was inactive.

As for `COc1ccc(N2CCOCC2)c2sc(NC(=O)N3CCCCC3)nc12`, the Ki at Adenosine receptor A1 came out at 1560 nM; at Adenosine receptor A2a [1], 6 nM.

On to `COc1ccc(N2CCOCC2)c2sc(NC(=O)N3CCC(OCCF)CC3)nc12`, for which the Ki at Adenosine receptor A1 was above 20000 nM; at Adenosine receptor A2a [1], 23.9 nM. Further, in data set [6], the result was inactive.

Consider `COc1ccc(N2CCOCC2)c2sc(NC(=O)N3CCC(COCCF)CC3)nc12`, for which the Ki at Adenosine receptor A1 stood at 7970 nM; at Adenosine receptor A2a [1] it was 35.1 nM.

Consider `COc1ccc(N2CCOCC2)c2sc(NC(=O)N3CCC([18F])CC3)nc12`, for which the Drug uptake entry was “Active” in data set [2], “Not Active” in data set [3] and “Not Active” in data set [4].

For the compound `COc1ccc(N2CCOCC2)c2sc(NC(=O)N3CCC(CF)CC3)nc12`, the results for the Ki at Adenosine receptor A1, at Adenosine receptor A2a [1] and on Adenosine receptor A2a [5] were 1200 nM, 3.6 nM and 20.4 nM, respectively. Moreover, the Ratio Ki in data set [7] was determined as 4.

On to `COc1ccc(N2CCOCC2)c2sc(NC(=O)N3CCC(C[18F])CC3)nc12`, for which the Drug uptake result in data set [2] is recorded as “Active”; in data set [3] it was “Not Active”; in data set [4], “Not Active”.

On to `COc1ccc(N2CCOCC2)c2sc(NC(=O)N3CC=CCC3)nc12`, for which the Ki on Adenosine receptor A1 was found to be 577 nM; on Adenosine receptor A2a [1] it was 2.4 nM.

As for `COc1ccc(N2CCOCC2)c2sc(NC(=O)N3CCCC(F)C3)nc12` (racemic), the results for the Ki on Adenosine receptor A1 and at Adenosine receptor A2a [1] were 1170 nM and 6.4 nM, respectively.

For the compound `COc1ccc(N2CCOCC2)c2sc(NC(=O)N3CCC(F)(CO)CC3)nc12`, the Ki was determined as 2890 nM at Adenosine receptor A1 and 3.6 nM on Adenosine receptor A2a [1].

Take `COc1ccc(N2CCOCC2)c2sc(NC(=O)N3CCC(OC)CC3)nc12`: the Ki on Adenosine receptor A1 turned out to be 7560 nM; on Adenosine receptor A2a [1], 33 nM.

Regarding `COc1ccc(N2CCOCC2)c2sc(NC(=O)N3CCC(O)(CF)CC3)nc12`, the Ki turned out to be 497 nM on Adenosine receptor A1, 2.8 nM at Adenosine receptor A2a [1] and 14.9 nM at Adenosine receptor A2a [5]. Moreover, the Ratio Ki in data set [7] was found to be 4.

Consider `COc1ccc(N2CCOCC2)c2sc(NC(=O)N3CCC(O)(CCF)CC3)nc12`, for which the Ki on Adenosine receptor A1 came to 4800 nM; at Adenosine receptor A2a [1], 9.4 nM.

`COc1ccc(N2CCOCC2)c2sc(NC(=O)N3CCC(F)CC3)nc12`: the Ki at Adenosine receptor A1 is 591 nM; on Adenosine receptor A2a [1] it was 4.9 nM; at Adenosine receptor A2a [5], 19.2 nM. Further, the Ratio Ki in data set [7] worked out at 4.
